# Experimental data as given in PubChem BioAssay AID720702 (The Scripps Research Institute Molecular Screening Center, 2013).
# Among all 370,000 compounds or so, about 1,200 (0.32%) were called active.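 How the source made its calls: active means inhibition above the mean of all tested compounds plus 3 SD, set per campaign (cut at about 25% in these data); inactive means the rest.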 What follows is part of a selection rich in actives, with near analogues and random picks from the rest.
# Target: Tyrosyl-DNA phosphodiesterase 2 (Homo sapiens) (UniProt O95551)
# Sequence (O95551 whole entry, looked up): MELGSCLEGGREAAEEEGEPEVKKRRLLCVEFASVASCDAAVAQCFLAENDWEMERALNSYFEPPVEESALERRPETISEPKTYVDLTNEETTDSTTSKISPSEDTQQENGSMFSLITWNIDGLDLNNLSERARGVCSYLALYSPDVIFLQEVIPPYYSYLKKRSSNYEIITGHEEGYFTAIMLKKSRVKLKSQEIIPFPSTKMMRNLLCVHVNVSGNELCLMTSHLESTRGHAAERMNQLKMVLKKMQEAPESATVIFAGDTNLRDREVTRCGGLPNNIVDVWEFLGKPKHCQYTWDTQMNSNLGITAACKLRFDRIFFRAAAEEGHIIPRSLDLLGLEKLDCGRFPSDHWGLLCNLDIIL
# Experiment: blockers of TDP2 phosphodiesterase activity – biochemical, epi absorbance, recombinant enzyme, primary screen (AID 720702);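 further: 0% = DMSO with enzyme and 100% = buffer with substrate but no TDP2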
# Conditions: recombinant TDP2, T5PNP hydrolysis, p-nitrophenol absorbance 415 nm; at 12.8 µM; stronger effect = higher value
# Method in brief: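 Material: recombinant human TDP2; quantity: TDP2 enzyme at 120 nM final; medium: Tris-HCl pH 7.5 with MgCl2; compound: single concentration, 12.8 µM nominal, with 1% DMSO; incubation: 2 h enzyme incubation at 37 °C; signal: epi absorbance; measure: percent inhibition; benchmarks: high control without enzyme, low control DMSO plus TDP2; repeats: singlicate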
row,SMILES,inhibition
1,CC1Cc2nc(SCC(=O)Nc3ccccc3F)n(C)c(=O)c2S1 (configuration not stated),9.78% (inactive)
2,CCOC(=O)[C@]12CCCCC/C=C\1N(Cc1ccc(OC)cc1)C(=O)[C@H]2CC(=O)NCCCN1CCCC1=O,-4.43% (inactive)
3,O=C1c2ccccc2-c2ncnc3c(N4CCOCC4)cc(N4CCOCC4)c1c23,-13.8% (inactive)
4,O=S(=O)(Cc1noc(-c2ccc(OC(F)(F)F)cc2)n1)c1ccc(F)cc1,1.13% (inactive)
5,CCCCNC(=O)CCn1nc(-c2ccc(Cl)cc2)ccc1=O,29.2% (active)
6,CC1=NN(C(=O)Cc2ccc(C)cc2)C(O)(c2cccnc2)C1 (configuration not stated),-0.61% (inactive)
7,O=S(=O)(Nc1ccc(O)c2ccccc12)c1ccc(OC(F)(F)F)cc1,46.3% (active)
8,O=C(CSc1ccc(-c2ccccn2)nn1)Nc1ccccc1,-4.03% (inactive)
9,Brc1ccc(COCCc2cn(Cc3ccccc3)c3ccccc23)cc1,-2.78% (inactive)
10,Cc1nc([N+](=O)[O-])cn1CC(=O)Nc1ccc(Cl)cc1,7.84% (inactive)
11,CC(=O)CCS(=O)(=O)c1ccc(C)c(C)c1,-9.65% (inactive)
12,N#Cc1ccc(C(=O)Nc2nc(-c3cccs3)c(C(=O)C(F)(F)F)s2)cc1,-0.4% (inactive)
13,N#C/C(C(=O)N1CCOCC1)=C1/SC(Cc2ccc(F)cc2)C(=O)N1c1ccccc1 (configuration not stated),2.43% (inactive)
14,N#Cc1c(N2CCCCC2)nc(N)c2c(N)nc(SCC(=O)O)cc12,7.63% (inactive)
15,COc1ccc(C2CC=C(C(=O)O)C(c3ccccc3F)N2S(=O)(=O)c2ccc(C)cc2)cc1OC (configuration not stated),-4.62% (inactive)
16,CCCCNC(=O)C[C@H]1C[C@@]2(C(=O)OC)C(=C[C@H](COCc3ccccc3)O[C@@H]2C)N(Cc2ccc(Cl)cc2Cl)C1=O,-0.01% (inactive)
17,Cc1c(C)c(C)c(S(=O)(=O)N2CCC3(CC2)OCCO3)c(C)c1C,5.93% (inactive)
18,COC(=O)[C@]12C[C@H](CC(=O)N3CCOCC3)C(=O)N(Cc3ccc(Cl)cc3Cl)C1=C[C@H](C(C)C)O[C@@H]2C1CC1,-1.98% (inactive)
19,COc1ccccc1C(=O)CSc1nnc(-c2ccccn2)n1-c1ccccc1,-12.9% (inactive)
20,COc1cc(OC)cc(C(=O)OCC(=O)Nc2sccc2C(N)=O)c1,28.2% (active)
21,CCCOc1ccc(Oc2c(Cl)cnn(Cc3cccc4ccccc34)c2=O)cc1,-7.56% (inactive)
22,Cc1ccc(C)c(CN2CCC(CNC(=O)C3CCCN(c4ncnc5c4nc4n5CCCCC4)C3)CC2)c1 (configuration not stated),-0.02% (inactive)
23,c1ccc(Cc2cc[n+](Cc3ccccc3)cc2)cc1,6.8% (inactive)
24,COc1ccc(C(=O)NCc2ccc(Cl)cc2)cc1S(=O)(=O)N1CCCC1,-0.23% (inactive)
25,Cc1ccc(S(=O)(=O)N2CCC(C(=O)NCCC3=CCCCC3)CC2)cc1C,33.1% (active)
26,CCOC(=O)c1ccc(NC(=O)c2c(NCc3ccccc3)[nH]c(=O)[nH]c2=O)cc1,1.1% (inactive)

row,SMILES,inhibition
1,NC1=CC(=O)C(=O)c2cccnc21,70.4% (active)
2,Cc1ccc2nc(-c3ccc(NC(=O)CN(C)S(=O)(=O)c4ccccc4)cc3)sc2c1,-18.6% (inactive)
3,O=C(Cn1ncc2c3ccccc3n(Cc3ccccc3)c2c1=O)NCCCN1CCOCC1,12.7% (inactive)
4,CCCCNC(=O)C[C@@H]1C(=O)N(CCc2ccc(Cl)cc2)C2=CCCC[C@]21C(=O)OCC,8.61% (inactive)
5,CCCCCCCCCCCCCCCC(=O)OC/C=C(C)/C=C/C=C(C)/C=C/C1=C(C)CCCC1(C)C,2.56% (inactive)
6,N[C@@H](Cc1ccccc1)C(=O)N1CCC[C@@H]1C(=O)N1CCC2CCN(S(=O)(=O)c3ccccc3)CC21 (some centres not stated),2.14% (inactive)
7,O=c1[nH][nH]c(C(F)(F)F)c1C=NCc1ccccc1Cl,4.32% (inactive)
8,Oc1ccc(N=Cc2sc3ccccc3c2Cl)cc1,28.4% (active)
9,CCN(CC)C(=O)[C@H]1C[C@H](CC(=O)NCC23CC4CC(CC(C4)C2)C3)C(=O)N2CCc3c([nH]c4cc(CCC(=O)N(C)C)ccc34)[C@]12C,-4.89% (inactive)
10,O=C(NC1CCC1)c1ccc(C#CC2CC2)cn1,4.08% (inactive)
11,COc1ccccc1CN1CCN(C(c2ccccc2)c2ccccc2)CC1,25.9% (active)
12,CCCCC(=O)N[C@@H]1CC[C@@]23CCCN2C(=O)CCC[C@H]3[C@H]1C,-3.42% (inactive)
13,COc1ccccc1CCn1cnc(-c2ccccc2)c1C(C)C,-1.89% (inactive)
14,CC1=C(C(=O)N(C(C)C)C(C)C)CC(CC(=O)NCCCCc2ccccc2)C(=O)N1CCC1=CCCCC1 (configuration not stated),-5.04% (inactive)
15,CC1CCCC(NC(=O)c2cc(S(=O)(=O)N3CCCCC3)ccc2Cl)C1C (configuration not stated),5.78% (inactive)
16,C=CCN(Cc1ccc2c(c1)OCO2)C(C#CC1CC1)C(C)(C)C (configuration not stated),0.99% (inactive)
17,CCOc1ccc(C(C)NC(=O)CN2C(=O)NC3(CCCCC3)C2=O)cc1OCC (configuration not stated),-6.82% (inactive)
18,CN(C)c1ccc(N/C=C/C(=O)C(F)(F)F)cc1,40.7% (active)
19,Cc1ccc(S(=O)(=O)N(CCCN(C)C)Cc2ccc3c(c2)OCO3)cc1,3.37% (inactive)
20,CS(=O)(=O)N1CCCC(C(=O)N2CCOCC2)C1 (configuration not stated),7.83% (inactive)
21,C=CCN=C1NC(c2ccccc2)C(C(=O)OC)=C(C)N1Cc1ccc(C(F)(F)F)cc1 (configuration not stated),-7.84% (inactive)
22,COc1ccc(C)cc1NC(=S)Nc1ccccc1SC,1.04% (inactive)
23,CCOC(=O)c1cccc(NC(=O)CN(C)S(=O)(=O)c2ccc(-c3cocn3)s2)c1,-8.94% (inactive)
24,Cc1[nH][nH]c(=O)c1C(c1ccc(-c2ccc(Cl)cc2)o1)c1c(C)[nH][nH]c1=O,30% (active)
25,C=CCn1c(N)c(C(=O)OCC(C)C)c2nc3ccccc3nc21,30.5% (active)
26,COc1ccccc1C1C(C#N)=C(N)Oc2c1c(-c1ccccc1)nn2-c1ccccc1 (configuration not stated),68.7% (active)

row,SMILES,inhibition
1,COc1cc(CCC(=O)OCC(=O)Nc2cccc(S(N)(=O)=O)c2)cc(OC)c1OC,-0.17% (inactive)
2,O=C(NC1=CC(=O)c2ccccc2C1=O)c1ccccc1,44.5% (active)
3,CCOc1ccc(N(CC(=O)Nc2c(C)n(C)n(-c3ccccc3)c2=O)S(=O)(=O)c2ccc(Cl)s2)cc1,-6.34% (inactive)
4,C=CCO/N=C(\C)c1c(O)c(C)c(-c2ccccc2)n(-c2ccccc2)c1=O,-4.01% (inactive)
5,COC(=O)[C@]12C[C@H](CC(=O)NCCc3ccccc3OC)C(=O)N(Cc3ccccc3)C1=C[C@H](C(C)C)O[C@@H]2C1CC1,-7.01% (inactive)
6,Cc1cc(C)c(S(=O)(=O)c2ccc(F)cc2C)c(=O)[nH]1,8.26% (inactive)
7,Nc1ccc2nn(-c3ccc(Cl)cc3)nc2c1,30.9% (active)
8,O=C(NCCCCO)C(F)(F)C(F)(F)C(F)(F)C(=O)NCCCCO,-4.23% (inactive)
9,CC(C)CCNC(=O)C1CCC(CNc2c(N3CCC(C)CC3)c(=O)c2=O)CC1 (configuration not stated),-1.37% (inactive)
10,COc1cc(NC(=O)COC(=O)c2cnc(C)cn2)c(C)cc1[N+](=O)[O-],-5.59% (inactive)
11,COc1ccc(C(=O)C(C)OC(=O)c2cccc(S(=O)(=O)Nc3c(C)n(C)n(-c4ccccc4)c3=O)c2)cc1 (configuration not stated),-13.4% (inactive)
12,CC1CCCC(NC(=O)c2cc(-c3ccncc3)nc3ccccc23)C1C (configuration not stated),68.1% (active)
13,COC(=O)[C@H](C(C)C)N(CCCc1cn(Cc2ccccc2)nn1)S(=O)(=O)c1ccc(F)cc1Br,-3.1% (inactive)
14,COc1ccc(-c2ccc3c(n2)CCCN3S(=O)(=O)c2ccc(C)cc2)cc1,4.76% (inactive)
15,CC(C)C(C#CC1CC1)N(Cc1ccc2c(c1)OCO2)C(N)=NC(=O)/C=C/c1cccc(C(F)(F)F)c1 (configuration not stated),4.77% (inactive)
16,Cc1ccc(C)c(OCCC(=O)OCC(=O)N2CCN(c3ccccc3)CC2)c1,-10.4% (inactive)
17,CCOC(=O)N1CCC(c2cc(=O)n(-c3ccccc3)[nH]2)CC1,79.4% (active)
18,CCOC(=O)c1ccc(NC(=O)C2CC(=O)Nc3nc4ccccc4n32)cc1 (configuration not stated),-14.1% (inactive)
19,C=CCn1c(=S)sc2c(=O)[nH]c(C)nc21,0.69% (inactive)
20,CC1=NN(c2ccc(Cl)c(C(=O)O)c2)C(=O)/C1=C/c1ccc(-c2ccccc2[N+](=O)[O-])o1,36.1% (active)
21,COc1ccc(-c2[nH][nH]c(=O)c2NC(=O)c2ccc([N+](=O)[O-])cc2)cc1,19.5% (inactive)
22,COCCCNC(=O)c1ccc(CNS(=O)(=O)c2ccc(NC(C)=O)cc2)cc1,-0.2% (inactive)
23,CCSC(C)CC1C/C(=N/O)c2c(C)noc2C1 (configuration not stated),4.33% (inactive)
24,O=C(NCc1ccccc1Cl)C(=O)NCC1CCCN1S(=O)(=O)c1cccs1 (configuration not stated),25.5% (active)
25,CC1(OC(=O)C2CCCC2)C(=O)C=C2C=C(c3ccc(C#N)cc3)OC=C2C1=O (configuration not stated),0.49% (inactive)
26,COc1cccc(OC)c1CN(C)C(=O)c1cnccc1C(F)(F)F,-13.4% (inactive)

row,SMILES,inhibition
1,COc1ccc(-c2ccc3nnc(SCC(=O)Nc4ccc(NC(C)=O)cc4)n3n2)cc1,-3.62% (inactive)
2,CCCNC(=O)CCn1cc(-c2ccc(OC)cc2)nc1CCN,-1.08% (inactive)
3,C=CCN(C(=O)[C@@H](CCCC)[C@@H](O)c1ccc(Cl)cc1)c1ccccc1,-12.4% (inactive)
4,CCCCc1c(O)nc2n(c1=O)CCS2,7.5% (inactive)
5,CN(C)c1ccc(C(CC(=O)O)C(=O)O)cc1 (configuration not stated),-4.74% (inactive)
6,Cc1ccc(-n2c(SCC(=O)Nc3ccc(S(=O)(=O)Nc4nccs4)cc3)nnc2-c2cccnc2)cc1,-18.4% (inactive)
7,CCOC(=O)N1CCC(C(N)=O)CC1,4.66% (inactive)
8,CCn1c(SCC(C)=O)nc2sc3c(c2c1=O)CCCC3,-7.52% (inactive)
9,COCCNc1nnc(SCC(=O)NNC(=O)c2ccco2)s1,5.04% (inactive)
10,CC(C)(C)NC(=O)C(c1cccnc1)N(C(=O)c1cnco1)c1ccc(C(C)(C)C)cc1 (configuration not stated),6.07% (inactive)
11,Cc1ccc(CCNC(=O)C2CCN(S(=O)(=O)N3CCCC3)CC2)cc1,3.54% (inactive)
12,COc1ccc(-n2c(SCC(=O)Nc3ccc4c(c3)OCCO4)nnc2-c2ccc(Cl)cc2)cc1,-7.72% (inactive)
13,CCOc1c(Br)cc(/C=C2\C(=O)N(CCC#N)N=C2C)cc1OC,59.9% (active)
14,O=C(NCc1ccccc1Cl)C1CCC(CNc2c(N3CCCCC3)c(=O)c2=O)CC1 (configuration not stated),1.69% (inactive)
15,Cc1cc(C)nc(NC(=S)N2CCN(c3ccc(C(F)(F)F)cn3)CC2)c1,-1.93% (inactive)
16,C=CCN1CN(S(=O)(=O)c2ccc(OC)cc2)c2nc3ccccc3nc21,-10.2% (inactive)
17,COC(=O)[C@]12C[C@H](CC(=O)N3CCOCC3)C(=O)N(Cc3ccc(Cl)cc3Cl)C1=C[C@H](COCc1ccccc1)O[C@@H]2C,12.9% (inactive)
18,Cc1ccc(C2=CCN(C)C(=O)N2c2ccc(Cl)cc2)cc1,8.05% (inactive)
19,COCCn1nnnc1C(c1ccccc1Cl)N1CCN(c2ccccc2OC)CC1 (configuration not stated),-10.8% (inactive)
20,O=C1Nc2ccccc2OC1CC(=O)N1CCCCCCC1 (configuration not stated),4.41% (inactive)
21,COC(=O)[C@]12C[C@H](CC(=O)NCc3cccs3)C(=O)N(CCc3ccc(OC)c(OC)c3)C1=C[C@H](C(C)C)O[C@@H]2C1CC1,3.66% (inactive)
22,O=C(NC1CCCC1)C1CSCCS(=O)(=O)N1Cc1ccccc1 (configuration not stated),7.85% (inactive)
23,O/N=C(\C[n+]1ccccc1)c1ccc(Br)cc1,-4.49% (inactive)
24,C=CCN1C(=O)[C@@H](CC(=O)NCCCCc2ccccc2)[C@]2(C(=O)OCC)CCCCC/C=C/12,3.84% (inactive)
